Laboratory results taken from ChEMBL document CHEMBL3400051, “Five new phorbol esters with cytotoxic and selective anti-inflammatory activities from Croton tiglium” (Bioorg Med Chem Lett, 2015).

Tests used:
[1] = Cytotoxicity against human LX2 cells after 44 hrs by MTT assay; format: cell-based; details: LX-2, 44 h
Procedure, shortened: (§1)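 Cells cultured in 88% DMEM, 12% FBS, 100 units/mL penicillin and streptomycin. Seeded at 2 × 10^5 cells/mL, 24 h at 37 °C in 5% CO2, then medium replaced with compound in growth medium at 80, 40, 20, 10 and 5 concentrations for 44 h. MTT (5 mg/mL) added for a further 4 h; absorbance at 490 nm. Untreated cells as negative control, Taxol positive control.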

HEK-293T = experiment: Cytotoxicity against human 293T cells after 44 hrs by MTT assay; format: cell-based; procedure, shortened: as §1
NCI-H1975 = experiment: Cytotoxicity against human NCI-H1975 cells assessed as cell viability after 72 hrs by CCK8 assay; format: functional, cell-based; details: NCI-H1975, 72 h
Procedure, shortened: (§2)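 Cells grown in RPMI or DMEM with 10% FBS and 1% penicillin/streptomycin at 37 °C, 5% CO2. Seeded at 400-800 cells/well in 384-well plates, treated with a range of compound concentrations or solvent control for 72 h. CCK8 reagent added, absorbance read at 450 nm; IC50 from dose-response curves. Taxol positive control.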

K562 = experiment: Cytotoxicity against human K562 cells assessed as cell viability after 72 hrs by CCK8 assay; format: functional, cell-based; details: K562, 72 h; procedure, shortened: as §2
[2] = Cytotoxicity against human HL60 cells assessed as cell viability after 72 hrs by CCK8 assay; format: functional, cell-based; details: HL-60, 72 h; procedure, shortened: as §2
HeLa = experiment: Cytotoxicity against human HeLa cells assessed as cell viability after 72 hrs by CCK8 assay; format: functional, cell-based; procedure, shortened: as §2
DU-145 = experiment: Cytotoxicity against human DU145 cells assessed as cell viability after 72 hrs by CCK8 assay; format: functional, cell-based; details: DU-145, 72 h; procedure, shortened: as §2
MOLT-4 = experiment: Cytotoxicity against human MOLT4 cells assessed as cell viability after 72 hrs by CCK8 assay; format: functional, cell-based; details: MOLT-4, 72 h; procedure, shortened: as §2
[3] = Cytotoxicity against human U937 cells assessed as cell viability after 72 hrs by CCK8 assay; format: functional, cell-based; details: U-937, 72 h; procedure, shortened: as §2
[4] = molecular target: T1, Prostaglandin G/H synthase 2 (Homo sapiens, UniProt P35354)
T1 sequence (P35354 whole entry): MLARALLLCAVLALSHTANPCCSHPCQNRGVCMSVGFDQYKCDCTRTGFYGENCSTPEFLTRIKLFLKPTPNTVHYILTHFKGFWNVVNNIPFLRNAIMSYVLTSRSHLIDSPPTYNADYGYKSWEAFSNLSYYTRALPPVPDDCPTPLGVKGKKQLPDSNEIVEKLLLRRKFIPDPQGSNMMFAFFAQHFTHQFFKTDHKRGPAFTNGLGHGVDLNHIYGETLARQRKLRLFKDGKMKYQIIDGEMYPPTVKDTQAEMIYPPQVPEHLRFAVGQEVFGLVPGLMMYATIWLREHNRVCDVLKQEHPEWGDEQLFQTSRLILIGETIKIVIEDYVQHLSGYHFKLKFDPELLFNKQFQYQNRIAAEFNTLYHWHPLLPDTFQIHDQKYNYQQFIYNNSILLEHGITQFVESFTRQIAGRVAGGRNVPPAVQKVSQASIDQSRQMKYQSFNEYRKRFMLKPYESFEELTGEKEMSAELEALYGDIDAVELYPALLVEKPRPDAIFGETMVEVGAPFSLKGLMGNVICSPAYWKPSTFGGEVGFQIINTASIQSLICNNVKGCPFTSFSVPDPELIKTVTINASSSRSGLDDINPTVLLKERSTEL

[5] = molecular target: T2, Prostaglandin G/H synthase 1 (Ovis aries, UniProt P05979); experiment: Inhibition of ovine COX1 using fluorometric substrate after 15 mins
T2 sequence (P05979 whole entry): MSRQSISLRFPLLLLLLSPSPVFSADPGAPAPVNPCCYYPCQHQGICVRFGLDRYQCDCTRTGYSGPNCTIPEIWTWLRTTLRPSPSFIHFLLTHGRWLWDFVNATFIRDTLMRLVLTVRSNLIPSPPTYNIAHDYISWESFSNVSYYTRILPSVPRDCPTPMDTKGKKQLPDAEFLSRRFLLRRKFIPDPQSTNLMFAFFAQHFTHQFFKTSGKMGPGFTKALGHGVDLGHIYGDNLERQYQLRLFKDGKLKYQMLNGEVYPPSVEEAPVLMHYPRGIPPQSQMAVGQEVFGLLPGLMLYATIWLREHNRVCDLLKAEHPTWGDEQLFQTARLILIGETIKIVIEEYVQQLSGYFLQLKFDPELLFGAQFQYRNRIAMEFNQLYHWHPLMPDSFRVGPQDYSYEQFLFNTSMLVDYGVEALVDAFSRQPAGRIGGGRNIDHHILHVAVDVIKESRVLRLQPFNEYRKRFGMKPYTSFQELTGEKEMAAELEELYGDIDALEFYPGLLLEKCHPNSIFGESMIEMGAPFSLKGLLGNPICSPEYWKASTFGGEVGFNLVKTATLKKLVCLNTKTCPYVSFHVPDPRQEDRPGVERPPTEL

[6] = Cytotoxicity against human SGC7901 cells assessed as cell viability after 72 hrs by CCK8 assay; format: functional, cell-based; details: SGC-7901, 72 h; procedure, shortened: as §2
MCF7 = experiment: Cytotoxicity against human MCF7 cells assessed as cell viability after 72 hrs by CCK8 assay; format: functional, cell-based; details: MCF7, 72 h; procedure, shortened: as §2
A549 = experiment: Cytotoxicity against human A549 cells assessed as cell viability after 72 hrs by CCK8 assay; format: functional, cell-based; details: A549, 72 h; procedure, shortened: as §2

Q: What does the source list for `C/C=C(\C)C(=O)O[C@@H]1[C@@H](C)[C@@]2(O)[C@@H](C=C(CO)C[C@]3(O)C(=O)C(C)=C[C@@H]23)[C@@H]2C(C)(C)[C@]12OC(=O)C(C)CC` (stereo partly drawn)?
A: IC50 [1]: > 500 µM; IC50 (HEK-293T): 157 µM; IC50 (NCI-H1975): 10 µM; IC50 (K562): 2.2 µM; IC50 [2]: 1.2 µM; IC50 (HeLa): 10 µM; IC50 (DU-145): 5 µM; IC50 (MOLT-4): 1 µM; IC50 [3]: 2.6 µM; IC50 [4]: > 50 µM; IC50 [5]: > 50 µM

Q: For `C/C=C(\C)C(=O)O[C@@H]1[C@@H](C)[C@@]2(O)[C@@H](C=C(CO)C[C@]3(O)C(=O)C(C)=C[C@@H]23)[C@@H]2C(C)(C)[C@]12OC(=O)C(C)C`, which IC50 [1] is on record?
A: > 500 µM

Q: And the IC50 (HEK-293T)?
A: 171 µM

Q: What about the IC50 [6] of the same compound?
A: 43 µM

Q: What about the IC50 (NCI-H1975) of the same compound?
A: 10 µM

Q: And the IC50 (MCF7)?
A: > 50 µM

Q: What about the IC50 (K562) of the same compound?
A: 4.4 µM

Q: What about the IC50 [2] of the same compound?
A: 1.2 µM

Q: And the IC50 (HeLa)?
A: 9.2 µM

Q: And the IC50 (DU-145)?
A: 1.1 µM

Q: What about the IC50 (MOLT-4) of the same compound?
A: 1.1 µM

Q: What about the IC50 [3] of the same compound?
A: 5.5 µM

Q: What about the IC50 [4] of the same compound?
A: > 50 µM

Q: What about the IC50 [5] of the same compound?
A: > 50 µM

Q: What about the IC50 (A549) of the same compound?
A: 32 µM

Q: With `CC(=O)O[C@@H]1[C@@H](C)[C@@]2(O)[C@@H](C=C(CO)C[C@]3(O)C(=O)C(C)=C[C@@H]23)[C@@H]2C(C)(C)[C@]12OC(=O)C(C)C` as the compound, how does the IC50 [1] read?
A: > 500 µM

Q: And the IC50 (HEK-293T)?
A: 292 µM

Q: What about the IC50 [6] of the same compound?
A: 13 µM

Q: What about the IC50 (NCI-H1975) of the same compound?
A: 10 µM

Q: And the IC50 (MCF7)?
A: 13 µM

Q: What about the IC50 (K562) of the same compound?
A: 4 µM

Q: And the IC50 [2]?
A: 12 µM

Q: And the IC50 (HeLa)?
A: 3.9 µM

Q: What about the IC50 (DU-145) of the same compound?
A: 7.2 µM

Q: And the IC50 (MOLT-4)?
A: 2.4 µM

Q: And the IC50 [3]?
A: 6.8 µM

Q: What about the IC50 [4] of the same compound?
A: > 50 µM

Q: And the IC50 [5]?
A: > 50 µM

Q: What about the IC50 (A549) of the same compound?
A: 5.8 µM

Q: With `CCC(C)C(=O)O[C@@]12[C@H](OC(=O)c3ccccc3)[C@@H](C)[C@@]3(O)[C@@H](C=C(CO)C[C@]4(O)C(=O)C(C)=C[C@@H]34)[C@@H]1C2(C)C` (stereo partly drawn) as the compound, how does the IC50 [1] read?
A: > 500 µM

Q: What about the IC50 (HEK-293T) of the same compound?
A: 420 µM

Q: And the IC50 [6]?
A: 10 µM

Q: What about the IC50 (NCI-H1975) of the same compound?
A: 3.3 µM

Q: And the IC50 (MCF7)?
A: 20 µM

Q: And the IC50 (K562)?
A: 15 µM

Q: And the IC50 [2]?
A: 6.8 µM

Q: And the IC50 (HeLa)?
A: 4.6 µM

Q: What about the IC50 (DU-145) of the same compound?
A: 4.3 µM

Q: And the IC50 (MOLT-4)?
A: 12 µM

Q: What about the IC50 [3] of the same compound?
A: 17 µM

Q: And the IC50 [4]?
A: 8.5 µM

Q: What about the IC50 [5] of the same compound?
A: 0.14 µM

Q: What about the IC50 (A549) of the same compound?
A: 6.9 µM

Q: Which IC50 [1] does the source give for `C/C=C(\C)C(=O)O[C@@H]1[C@@H](C)[C@@]2(O)[C@@H](C(=O)C(CO)=C[C@]3(O)C(=O)C(C)=C[C@@H]23)[C@@H]2C(C)(C)[C@]12OC(=O)C(C)CC` (stereo partly drawn) here?
A: > 500 µM

Q: What about the IC50 (HEK-293T) of the same compound?
A: 455 µM

Q: And the IC50 [6]?
A: 23 µM

Q: What about the IC50 (NCI-H1975) of the same compound?
A: 10 µM

Q: And the IC50 (MCF7)?
A: 20 µM

Q: What about the IC50 (K562) of the same compound?
A: 17 µM

Q: What about the IC50 [2] of the same compound?
A: 10 µM

Q: And the IC50 (HeLa)?
A: 5 µM

Q: And the IC50 (DU-145)?
A: 10 µM

Q: And the IC50 (MOLT-4)?
A: 4.8 µM

Q: What about the IC50 [3] of the same compound?
A: 21 µM

Q: And the IC50 [4]?
A: > 50 µM

Q: What about the IC50 [5] of the same compound?
A: > 50 µM

Q: And the IC50 (A549)?
A: 19 µM

Q: Which results are given for `CCC(C)C(=O)O[C@@]12[C@H](O)[C@@H](C)[C@]3(O)[C@@H]4C=C(C)C(=O)[C@@H]4CC(CO)=C[C@H]3[C@@H]1C2(C)C` (stereo partly drawn)?
A: IC50 [1]: > 500 µM; IC50 (HEK-293T): 191 µM; IC50 [6]: 5.4 µM; IC50 (NCI-H1975): 3.3 µM; IC50 (MCF7): 24 µM; IC50 (K562): 8 µM; IC50 [2]: 9.8 µM; IC50 (HeLa): 10 µM; IC50 (DU-145): 10 µM; IC50 (MOLT-4): 9.9 µM; IC50 [3]: 18 µM; IC50 [4]: > 50 µM; IC50 [5]: > 50 µM; IC50 (A549): 4.5 µM

Q: With `CCC(C)C(=O)O[C@@]12[C@H](OC(C)=O)[C@@H](C)[C@@]3(O)[C@@H](C(=O)C(CO)=C[C@]4(O)C(=O)C(C)=C[C@@H]34)[C@@H]1C2(C)C` (stereo partly drawn) as the compound, how does the IC50 [1] read?
A: 352 µM

Q: And the IC50 (HEK-293T)?
A: 147 µM

Q: And the IC50 [6]?
A: > 50 µM

Q: What about the IC50 (NCI-H1975) of the same compound?
A: 10 µM

Q: And the IC50 (MCF7)?
A: > 50 µM

Q: And the IC50 (K562)?
A: 7.2 µM

Q: What about the IC50 [2] of the same compound?
A: 9.9 µM

Q: And the IC50 (HeLa)?
A: 10 µM

Q: And the IC50 (DU-145)?
A: 11 µM

Q: What about the IC50 (MOLT-4) of the same compound?
A: 10 µM

Q: What about the IC50 [3] of the same compound?
A: 14 µM

Q: What about the IC50 [4] of the same compound?
A: > 50 µM

Q: And the IC50 [5]?
A: > 50 µM

Q: And the IC50 (A549)?
A: > 50 µM

Q: Which results are given for `CC(=O)O[C@H]1C(=O)[C@@]2(C)[C@H]([C@H](OC(=O)c3ccccc3)[C@]3(O)C[C@H](OC(=O)[C@H](O)[C@@H](NC(=O)c4ccccc4)c4ccccc4)C(C)=C1C3(C)C)[C@]1(OC(C)=O)CO[C@@H]1C[C@@H]2O` [PACLITAXEL]?
A: IC50 [6]: 0.0051 µM; IC50 (NCI-H1975): 0.0077 µM; IC50 (MCF7): 0.0062 µM; IC50 (K562): 0.0052 µM; IC50 [2]: 0.0018 µM; IC50 (DU-145): 0.0034 µM; IC50 (MOLT-4): 0.0022 µM; IC50 [3]: 0.0025 µM
